Tests used:
[1] = target: Glutamate NMDA receptor; test: Binding affinity towards PCP site of the NMDA receptor was measured by displacement of […] in […]; format: tissue-based, Brain
[2] = species on record: Mus musculus; test: Testing for ataxia was done by using an inverted screen technique; format: functional
Outline: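 Inverted-screen test in CF-1 mice (22-28 g), scored 5 min after retrobulbar test agent in 0.9% saline (5 mL/kg), immediately before NMDA injection.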

[3] = target: T1, Glutamate NMDA receptor (Rattus norvegicus) (UniProt P35439+Q00959+Q00960+Q00961+Q62645+Q8VHN2+Q9R1M7); test: Evaluated in vivo for its NMDA antagonist activity by the inhibition of NMDA-induced lethality in mice; format: functional, organism-based; conditions: Mus musculus; target entry is the homologue from another species
Outline: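 CF-1 mice, 22-28 g. Test agent or vehicle (0.9% saline, 5 mL/kg) was given by retrobulbar injection 5 min before a 25 mg/kg NMDA bolus given retrobulbar in the other eye. Endpoint was prevention of lethality.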

[4] = target: Glutamate NMDA receptor; test: Ability to inhibit glutamate induced accumulation of [45 [Ca2+]] in cultured rat cortical neurons; format: functional
Outline: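 Fetal rat cortical hemisphere dissociated cultures used on day 14-16 after plating. Medium was serum- and Mg-free HBSS with 1.4 mM CaCl2, pH 7.4 (35 mM bicarbonate), 37 °C, 5% CO2. Cells were exposed 30 min to 100 μM L-glutamate (final) plus [45Ca2+] (2 μCi/mL) ± test agent, washed with saline, lysed, and counted. Baseline was subtracted.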

[5] = Partition coefficient (logP) (HPLC); format: physicochemical; conditions: octanol/water
[6] = Partition coefficient was measured using a standard shake flask (SF) method at pH 7.4.; format: physicochemical; conditions: octanol/water
Outline: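 Shake-flask partitioning at pH 7.4.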

[7] = target: T1, Glutamate NMDA receptor (Rattus norvegicus); test: Percent inhibition at PCP site of NMDA receptor complex was measured by displacement of […] in whole rat brain homogenate at 10 E-7 M; format: tissue-based
Outline: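 [3H]TCP displacement from rat brain membrane preparation (cortical membranes in the methods; whole-brain homogenate in the assay description), following a previously published procedure.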

SMILES | IC50 [1] [nM] | Ataxia [2] [mg/kg] | ED50 [3] [mg/kg] | IC50 [4] [nM] | logP [5] | logD [6] | inhibition [7] [%]
CNC12CC=CCC1COc1ccccc12 (stereo not drawn) | 122 | – | – | – | – | – | –
CN[C@@]12CCCCC1CCc1ccccc12 (stereo partly drawn) | 41.5 | 1 | 0.97 | 810 | – | – | –
NC12CCCCC1CCc1ccc(O)cc12 (stereo not drawn) | 7.5 | 3 | 5.5 | 520 | – | – | –
CNC12CCCCC1CCc1sccc12 (stereo not drawn) | 31 | 1 | 0.89 | 350 | – | – | –
NC12CCCCC1CCc1ccccc12 (single isomer, unassigned; form 1) [listing 1 of 2 here] | 11.3 | <0.3 | – | 480 | – | – | –
NC12CCCCC1CCc1ccccc12 (single isomer, unassigned; form 2) [listing 1 of 2 here] | 113 | <3 | – | 2250 | – | – | –
NC12CCCCC1CSc1ccccc12 (stereo not drawn) | 80.6 | 4.7 | 2.9 | 1870 | – | – | –
CNC12CCCCC1CC(C)(C)c1ccccc12 (stereo not drawn) | 20800 | – | – | – | – | – | –
CN[C@@]12CCCCC1CSc1ccccc12 (stereo partly drawn) | 199 | – | – | – | – | – | –
CNC12CCCCC1CC(=O)c1ccccc12 (stereo not drawn) | 270 | – | – | – | 2.41 | 0.78 | –
CC1(N)c2ccccc2CCC12CCCC2 (stereo not drawn) | – | – | – | – | – | – | 5
CC1CC2CC=CCC2(N)c2ccccc21 (stereo not drawn) | 2460 | – | – | – | 3.4 | 1.89 | –
CN[C@]12CCCCC1CSc1ccccc12 (stereo partly drawn) | 30 | – | – | – | – | – | –
CC1CC2CCCCC2(N)c2ccccc21 (stereo not drawn) | 508 | – | – | – | 3.59 | 1.61 | –
COc1ccc2c(c1)C1(N)CCCCC1CC2 (stereo not drawn) | 18 | 1.3 | 1.2 | 440 | – | – | –
CNC12CC=CCC1CC(C)(C)c1ccccc12 (stereo not drawn) | – | – | – | – | – | – | 0
CNC1(c2ccccc2Cl)CCCCC1=O (stereo not drawn) [KETAMINE] | – | 10 | 6 | 8860 | – | 2.18 | –
NC12CCCCC1COc1ccccc12 (stereo not drawn) | 178 | 10 | 5.7 | – | – | – | –
CNC12CC=CCC1CCc1ccc(OC)cc12 (stereo not drawn) | 21 | 1 | 4.1 | 410 | – | – | –
NC12CC=CCC1CCc1ccc(O)cc12 (stereo not drawn) | 28 | 1.5 | 4.6 | 1600 | – | – | –

SMILES | IC50 [1] [nM] | Ataxia [2] [mg/kg] | ED50 [3] [mg/kg] | IC50 [4] [nM] | logP [5] | logD [6] | inhibition [7] [%]
CN[C@]12CCCCC1CCc1ccccc12 (stereo partly drawn) | 7.47 | 0.18 | 0.39 | 180 | – | – | –
CN(C)C12CCCCC1CCc1ccccc12 (stereo not drawn) | 21 | <0.3 | 1.6 | 1630 | – | – | –
C[C@]12N[C@H](Cc3ccccc31)c1ccccc12 [DIZOCILPINE] | – | 0.3 | – | – | – | – | –
CNC12CC=CCC1CCc1sccc12 (stereo not drawn) | 57 | – | – | – | – | – | –
CNC12CCCCC1CC(O)c1ccccc12 (stereo not drawn) | 1490 | – | – | – | 1.84 | 0.73 | –
CNC12CCCCC1CCc1ccc(OC)cc12 (stereo not drawn) | 5.8 | 0.4 | 1 | 1110 | 3.75 | 1.51 | –
CNC12CC(O)CCC1CCc1ccccc12 (stereo not drawn) | 500 | – | – | – | 2.37 | – | –
NC1c2ccccc2CCC12CCCCC2 (stereo not drawn) | 3400 | – | – | – | – | – | –
CNC12CCC(CN)CC1CCc1ccccc12 (stereo not drawn) | – | – | – | – | 2 | – | 8
NC12CC=CCC1CCc1ccccc12 (stereo not drawn) | 87.5 | <1 | 4.2 | 2350 | 2.75 | – | –
CNC1(C)c2ccccc2CCC12CCCC2 (stereo not drawn) | – | – | – | – | – | – | 5
C=CCNC12CCCCC1CCc1ccccc12 (stereo not drawn) | 86 | <1 | 10 | 920 | – | – | –
CNC12CCCCC1CCc1ccc(O)cc12 (stereo not drawn) | 2.07 | 0.58 | 0.89 | 64 | 2.56 | 0.31 | –
NC1c2ccccc2CCC12CCCC2 (stereo not drawn) | – | – | – | – | – | – | 8
CNC12CC=CCC1CC(C)c1ccccc12 (stereo not drawn) | 654 | – | – | – | – | – | –
N#CC1CCC2(N)c3ccccc3CCC2C1 (stereo not drawn) | – | – | – | – | – | – | 2
CCNC12CCCCC1CSc1ccccc12 (stereo not drawn) | 523 | – | – | – | – | – | –
c1ccc2c(c1)CCC1CCCCC21N1CCCCC1 (stereo not drawn) | – | – | – | – | – | – | 7
NC12CCCCC1CCc1sccc12 (stereo not drawn) | 43 | 3 | 0.97 | 1570 | 3.02 | 0.66 | –
CNC12CC=CCC1CSc1ccccc12 (stereo not drawn) | 69 | 1.8 | 2 | 420 | – | – | –

SMILES | IC50 [1] [nM] | Ataxia [2] [mg/kg] | ED50 [3] [mg/kg] | IC50 [4] [nM] | logP [5] | logD [6] | inhibition [7] [%]
c1ccc(C2(N3CCCCC3)CCCCC2)cc1 [PHENCYCLIDINE] | – | 1 | 0.55 | 200 | – | – | –
CNC12CCCCC1CCc1c(C)cc(OC)cc12 (stereo not drawn) | 53.5 | 3.3 | 5.6 | 930 | 4.02 | 1.72 | –
CCNC12CCCCC1CCc1ccccc12 (stereo not drawn) | 199 | – | – | – | 3.41 | 1.15 | –
NC12CC=CCC1COc1ccccc12 (stereo not drawn) | 399 | – | – | – | – | – | –
CNC12CCCCC1Sc1ccccc12 (stereo not drawn) | – | – | 0.41 | 210 | – | – | –
NCC1CCC2(N)c3ccccc3CCC2C1 (stereo not drawn) | – | – | – | – | – | – | 1
CNC12CCCCC1CSc1ccccc12 (stereo not drawn) | 62 | 1.5 | 0.7 | 710 | 3.88 | 1.54 | –
COc1ccc2c(c1)C1(N)CC=CCC1CC2 (stereo not drawn) | 46 | 2.1 | 2.1 | 850 | – | – | –
NC12CC=CCC1CSc1ccccc12 (stereo not drawn) | 101 | – | – | 1700 | – | – | –
CN[C@]12CCCCC1Cc1ccccc12 (stereo partly drawn) | 10.1 | – | 0.1 | 120 | – | – | –
NC12CCCCC1CCc1ccccc12 (stereo not drawn) [listing 1 of 2 here] | 25.4 | 0.55 | – | 370 | 2.92 | – | –
CNC1c2ccccc2CCC12CCCC2 (stereo not drawn) | – | – | – | – | – | – | 8
CC1(C)CC2CCCCC2(N)c2ccccc21 (stereo not drawn) | 37000 | – | – | – | – | – | –
CNC12CCCCC1CC(C)c1ccccc12 (stereo not drawn) | 317 | – | – | – | – | – | –
NC12CCCCC1CCc1ccccc12 (stereo not drawn) [listing 2 of 2 here] | – | – | 0.64 | – | – | – | –
CNC12CCCCC1CCc1ccccc12 (stereo not drawn) | 14.7 | 0.44 | 0.54 | 310 | 3.25 | – | –
CNC12CCCCC1COc1ccccc12 (stereo not drawn) | 113 | 0.63 | 3.7 | 2300 | 3.31 | 0.96 | –
NC12CCCCC1CCc1ccccc12 (single isomer, unassigned; form 1) [listing 2 of 2 here] | – | – | 1.3 | – | – | – | –
CNC12CC=CCC1CCc1ccccc12 (stereo not drawn) | 27.3 | 0.6 | 1.8 | 400 | 3.07 | – | –
NC12CCCCC1CCc1ccccc12 (single isomer, unassigned; form 2) [listing 2 of 2 here] | – | – | 10 | – | – | – | –

Source: ChEMBL document CHEMBL1126730, “Synthesis and pharmacological evaluation of 4a-phenanthrenamine derivatives acting at the phencyclidine binding site of the N-methyl-D-aspartate receptor complex” (J Med Chem, 1993)
